Compound activity from PubChem BioAssay.
Most compounds without a hit are left out; they make up all but 1.8% or so of the library.
CHRM5 agonist: agonists of human muscarinic M5 receptor (CHRM5). AID 624037. CHO-K1 hM5 cells, Fluo-8 calcium fluorescence; 0% DMSO wells, 100% maximal acetylcholine response. P08912. activation, % at 3 µM. actives 0.19% (n = 360,000);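 active means activation above the run's mean over test compounds plus 3 SD, cut at about 23% in these data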;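 further: signal is peak over basal fluorescence ratio across the kinetic read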
Target sequence (P08912 whole entry, looked up): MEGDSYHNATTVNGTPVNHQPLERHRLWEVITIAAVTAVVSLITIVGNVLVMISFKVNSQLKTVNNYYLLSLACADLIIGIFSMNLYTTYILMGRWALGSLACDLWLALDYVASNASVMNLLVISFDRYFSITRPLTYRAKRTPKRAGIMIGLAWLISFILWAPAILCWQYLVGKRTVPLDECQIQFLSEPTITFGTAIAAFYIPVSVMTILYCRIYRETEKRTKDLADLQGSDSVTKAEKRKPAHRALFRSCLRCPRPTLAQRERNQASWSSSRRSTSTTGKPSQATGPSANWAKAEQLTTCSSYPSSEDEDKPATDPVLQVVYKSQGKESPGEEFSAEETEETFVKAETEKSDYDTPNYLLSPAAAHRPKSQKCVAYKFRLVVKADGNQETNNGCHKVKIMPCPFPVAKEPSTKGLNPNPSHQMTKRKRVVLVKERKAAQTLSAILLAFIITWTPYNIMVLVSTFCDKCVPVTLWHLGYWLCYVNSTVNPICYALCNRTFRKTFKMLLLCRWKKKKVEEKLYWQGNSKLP
CHRM4 PAM: positive allosteric modulators of human muscarinic M4 receptor; CHO-K1 hM4/Gqi5, Fluo-8 calcium fluorescence, ACh EC20; 0% = ACh EC20, 100% = maximal ACh; activation, % at 3 µM; actives 0.4% (n = 360,000);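 active means activation above its plate's cutoff, the mean activation of sample wells plus 3 SD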
CHRM5 antagonist: CHRM5 antagonism in calcium assay; CHO-hM5 cells, Fluo-8 calcium fluorescence, ACh EC80; inhibition, % at 3 µM; actives 0.59% (n = 360,000);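 active means inhibition above a per-plate cutoff, the mean of that plate's test compounds plus 3 SD, cut at about 27% in these data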;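 further: 0% = acetylcholine EC80 with DMSO and 100% = DMSO without agonist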
CHRM4 agonist: CHRM4 agonism in calcium assay | P08173 | CHO-K1 hM4/Gqi5, Fluo-8 calcium fluorescence; vehicle 0%, full acetylcholine response 100% | activation, % at 3 µM | actives 0.14% (n = 360,000) | AID 624127;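 active means activation above the run mean over all test wells plus 3 SD, cut at about 32% in these data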;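 further: peak over basal fluorescence ratio per well then scaled between controls; 0% = DMSO wells and 100% = acetylcholine at EC100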
M4 antag: CHRM4 antagonism in calcium assay. P08173. inhibition, % at 3 µM. CHO-hM4 cells, ACh EC80, Fluo-8 calcium fluorescence. actives 0.73% (n = 360,000);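 active means inhibition above its plate's cutoff, the mean inhibition of sample wells plus 3 SD, cut at about 27% in these data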;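 further: 0% = acetylcholine EC80 with DMSO and 100% = DMSO without agonist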
M5 PAM: potentiates acetylcholine response at human M5 receptor | P08912 | activation, % at 3 µM | actives 0.3% (n = 360,000) | CHO-K1 hM5, Fluo-8 calcium, ACh EC20 PAM; 0% = ACh EC20, 100% = ACh EC100;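 active means activation above the run cutoff, the mean activation of all test compounds plus 3 SD, cut at about 18% in these data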
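System – CHO-K1 hM5 cells · Compound – 3 µM, single dose · Incubation – compound preincubation 140 s before EC20 acetylcholine addition · Technique – Fluo-8 calcium fluorescence · Measure – Max/basal fluorescence ratio as % of EC20–EC100 ACh window · Benchmarks – low control EC20 acetylcholine (0%), high control EC100 acetylcholine (100%) · Replication – singlicate, one well per test compound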
* = called active by the depositor; ! = not confirmed by another sample.

SMILES	CHRM5 agonist	CHRM4 PAM	CHRM5 antagonist	CHRM4 agonist	M4 antag	M5 PAM
O=c1ccc2ccc(O)cc2o1	0.0	-1.9	4.2	0.1	5.0	-4.1
C#CCOCCOCCOCCNc1nc(N2CCN(C(=O)[C@H]([C@@H](C)CC)n3cc(CCC(=O)O)nn3)CC2)nc(N2CCN(C(=O)[C@H](CCCCN)n3cc(CC(C)O)nn3)CC2)n1 (stereo partly specified)	1.6	7.5	8.8	1.8	5.6	-3.4
CC(=O)N1c2ccccc2NC2=C(C(=O)CCC2)C1c1ccco1 (stereo unspecified)	7.8	18.6	10.8	0.8	-9.2	20.9*
CCOc1cc(/C=C2\CN(C)C/C(=C\c3ccc(O)c(OCC)c3)C2=O)ccc1O	0.2	-2.0	3.0	10.6	-8.1	-4.1
COc1ccc(OC)c(CN2CCN(CCc3ccccc3)C(CCO)C2)c1 (stereo unspecified)	-9.7	-3.0	-12.0	0.5	-6.6	-0.1
COc1cccc(C(C)(O)c2nc(-c3ccc(F)c(Cl)c3)cs2)c1 (stereo unspecified)	2.7	0.6	4.1	4.2	6.2	-5.0
CNC(C)C(=O)NC(C(=O)NC(C)C(=O)Nc1cccc2ccccc12)C(C)C (stereo unspecified)	-0.4	18.4*	-4.4	0.3	-14.7	-3.5
CCC(=O)c1ccc2c(c1)N(CCCN(C)C)c1ccccc1S2	-1.3	-16.9	74.4*	4.9	38.9*	-19.0
O=C(CCc1ccccc1)NC(NC(=S)Nc1ccc(Br)cc1)C(Cl)(Cl)Cl (stereo unspecified)	8.3	-5.3	25.1	17.2	9.6	-18.5
COc1cc(OC)cc(C(=O)NC2CCN(CCCOc3ccccc3)CC2)c1	-0.8	1.3	3.6	5.5	-7.8	-1.8
N#C/C(=C\c1ccco1)C(=O)NCc1ccccc1	-0.4	-2.9	-9.3	0.1	-6.6	7.4
CC(=O)N1c2ccccc2N=C(c2ccc3c(c2)OCO3)C1C(=O)NCc1ccccc1 (stereo unspecified)	2.8	0.7	10.9	19.1	-7.7	-9.0
O=C(Nc1ccc(Cl)c(Cl)c1)c1cccc(S(=O)(=O)NCc2cccnc2)c1	13.4	-11.4	33.6*	22.7	21.7	-18.5
N=C1/C(=C/c2cccn2Cc2ccc(F)cc2)C(=O)N=C2SC=CN12	-5.2	-3.0	6.3	7.2	-9.1	-0.8
O=C(Oc1ccccc1C(=O)Nc1ccccc1)c1ccccc1Br	-3.1	6.7	16.5	3.6	1.3	-3.7
NC(=O)NC(=O)COC(=O)CC12CC3CC(CC(C3)C1)C2	1.0	9.6	-7.8	1.7	-0.7	20.2*
Cc1ccc(NC(=O)COC(=O)c2ccco2)cc1S(=O)(=O)N1CCCCC1	0.5	-0.8	-3.0	2.2	0.2	-0.4
O=C(Nc1ccc(Cl)c(Cl)c1)OCc1cccnc1	4.8	-17.0	31.2*	16.9	34.2*	-16.3
C(=C\c1ccccc1)/CN1CCN(C(c2ccnc3ccccc23)c2nnnn2-c2ccc3c(c2)OCCO3)CC1 (stereo unspecified)	-7.0	-8.8	1.0	5.9	-14.6	-4.7
CCCCNc1c(-c2ccc(SC3CCCCC3)cc2)nc2ccccn12	5.1	-0.4	6.3	6.0	20.6	0.5
Cc1csc(C(=O)O)c1-c1c(C)csc1C(=O)O	-2.1	22.9*	15.6	0.9	-5.6	0.4
O=[N+]([O-])/C=C/c1cn(Cc2ccc(Cl)cc2)c2ccccc12	0.7	-6.8	33.1*	0.2	3.7	7.1
COc1cccc(Nc2nc(C(N)Cc3ccc(C(F)(F)F)cc3)cs2)n1 (stereo unspecified)	3.6	14.7	9.3	8.6	12.3	6.0
CC(=O)c1sc(Nc2ccccc2)nc1C	-7.3	-3.0	4.1	0.3	-3.4	4.9
Cc1cc(SCC(=O)O)nc2ccccc12	3.3	14.2	-11.6	0.7	-8.1	18.3*!
SMILES	CHRM5 agonist	CHRM4 PAM	CHRM5 antagonist	CHRM4 agonist	M4 antag	M5 PAM
CC(=O)Nc1nnc(S(=O)(=O)N2CCN(c3ccc([N+](=O)[O-])cc3Cl)CC2)s1	4.1	-4.3	-2.2	6.4	-16.5	-3.3
C=CCN(CC=C)S(=O)(=O)c1ccc(C(=O)Nc2nnc(CSC)o2)cc1	6.1	-0.7	5.2	-0.5	8.9	-3.9
Cc1cc(NC(=O)CSc2nnc(COc3cccc(C)c3C)n2Cc2ccco2)no1	1.7	28.8*	-5.3	0.9	-6.6	3.8
Cc1onc(-c2ccccc2)c1C(=O)NNC(=S)NC(=O)c1ccc2c(c1)OCO2	20.7	-10.1	13.0	69.5*	5.0	-10.5
O=S(=O)(Nc1cccc(S(=O)(=O)N2CCCC2)c1)c1ccccc1F	4.5	7.0	-1.8	1.7	-0.1	8.8
CC(=O)Nc1ccc(NC(=O)C(C)OC(=O)c2ccc3c(c2)OCCO3)cc1 (stereo unspecified)	-3.5	32.0*	2.9	0.8	-7.8	4.3
Cc1ccc([N+](=O)[O-])cc1S(=O)(=O)NCCc1c(C)[nH]c2c(C)cccc12	1.9	-6.1	19.4	4.3	27.9*	-5.6
CCOCCCNC(=O)C(c1ccc(C)cc1)N(Cc1ccc2c(c1)OCO2)C(=O)CNC(C)=O (stereo unspecified)	2.1	23.6*	2.0	2.2	-1.8	4.0
CCCCCCN1C2=NCCN2c2ccccc21	-4.9	-21.6	0.1	2.6	28.6*	0.9
COc1ccc(C(c2nnnn2-c2ccc(OC)cc2)N2CCN(C/C=C/c3ccccc3)CC2)cc1 (stereo unspecified)	-7.5	-14.4	50.8*	3.6	7.5	-22.5
Cc1nc(N)c2c(Cc3cccc4ccccc34)nn(C(C)(C)C)c2n1	-0.6	7.3	6.1	1.1	-3.5	6.2
CC(=O)c1cccc(NS(=O)(=O)c2cc(OCC(N)=O)c(C)cc2Cl)c1	1.7	0.3	-1.9	-0.3	1.2	0.1
CC(C)NS(=O)(=O)c1ccc(NC(=O)C(C)Oc2ccc(C(=O)c3ccccc3)cc2)cc1 (stereo unspecified)	64.7*	-46.1	46.7*	116.8*	71.0*	-17.4
O=c1c(O)c(-c2cccs2)oc2ccccc12	9.2	-9.0	4.5	15.6	13.0	-3.9
COc1cc(C=O)ccc1OC(=O)c1cccnc1	-2.1	0.0	29.8*	1.1	-7.8	-13.8
COCCC1CCCCN1C(=O)c1ccc2nc(Cc3ccccc3F)oc2c1 (stereo unspecified)	-3.1	1.8	18.1	2.8	5.1	-5.4
O=C1CC(c2nc3ccccc3[nH]2)CN1c1ccccc1F (stereo unspecified)	-1.0	-13.9	-1.6	2.2	78.4*	-14.0
COc1ccc(N(CC(=O)NCc2ccc(Cl)cc2)S(=O)(=O)c2c(C)n[nH]c2C)cc1	-4.5	-2.4	29.6*	3.8	-3.4	-9.3
COc1ccc(CCNC(=O)COC(=O)C2CC2)cc1OC	0.2	2.7	-13.1	0.9	-17.9	20.1*
Cc1ccc(NC(=O)c2cnccn2)cc1S(=O)(=O)N1CCCCCC1	-2.1	3.0	28.1*	0.8	-0.8	-3.9
C[C@H](CO)N1C[C@H](C)[C@@H](CN(C)S(=O)(=O)c2ccc(Cl)cc2)Oc2ccc(NS(=O)(=O)c3ccccc3)cc2CC1=O	-3.7	9.3	9.7	2.7	-14.6	2.1
